# From PubChem
# An excerpt weighted towards active compounds, which were near 1.7% of everything screened.
# Myeloid diff MLP: induction of myeloid progenitor differentiation, primary screen, cell-based, flow cytometry, MLPCN library; ER-HoxA9 myeloid progenitors, lysozyme-GFP differentiation; calls only at 10 µM; hit rate 1% among 360,000; AID 624256, 2012;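 active = normalized GFP-positive differentiation at or above the plate's own cutoff, the solvent-only control mean plus 3 SD; inconclusive = no clear call, values can overlap the other calls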;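 note: cells exposed to compound for four days before flow analysis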
# T cell HTS: modulators of CD8 T cell-vesicle binding, primary screen, mouse 2C CD8+ T cells, flow cytometry. 2C CD8+ T cell-vesicle binding; active compounds read low. response (vesicle binding), % at 7 µM. hit rate 0.068% among 330,000;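 active = response, share of CD8 T cells binding vesicles, and their 90th percentile fluorescence all below set limits, cut at about 80% in these data, passing the limit was not always enough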;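 note: values below 100% mean blocked vesicle binding to the CD8+ T cells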
#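 Assay system: 2C TCR transgenic mouse naive CD8+ T cells, MACS-purified | Read-out: CD8+ gate FL2 mean fluorescence as % of same-row positive control | Signal: High-throughput flow cytometry with anti-B7-1 and anti-CD8 staining | Timing: Binding step 1.5 h, 37 °C, antibody labelling 20 min, ice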
# Vif inh: HIV Vif self-association inhibitors, primary screen, imaging, HEK293T, single point | HEK293T cells, Vif self-association by quenched fluorescence, 24 h | AID 602346, 2012 | inhibition, % at 7.49 µM | hit rate 0.35% among 340,000; in the data active = inhibition above about 50%, passing the limit was not always enough; inconclusive = no clear call, values can overlap the other calls; inactive = below about 31%
# DSG3 Ab inh: inhibitors of pemphigus antibody binding to DSG3, primary screen, biochemical, bead-based, flow cytometry, scFv-GFP; Desmoglein-3 (Homo sapiens), P32926; DSG3-coupled beads, scFv-anti-DSG3-GFP binding; active compounds read low; binding (percent of control), % at 10 µM; hit rate 0.48% among 310,000;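 active = binding more than 3 SD below its plate's average and above zero; inconclusive = below that plate limit but binding exactly zero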;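 note: hits lower antibody fragment binding to DSG3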
# Target sequence (P32926 whole entry, looked up, the tested form may be a part): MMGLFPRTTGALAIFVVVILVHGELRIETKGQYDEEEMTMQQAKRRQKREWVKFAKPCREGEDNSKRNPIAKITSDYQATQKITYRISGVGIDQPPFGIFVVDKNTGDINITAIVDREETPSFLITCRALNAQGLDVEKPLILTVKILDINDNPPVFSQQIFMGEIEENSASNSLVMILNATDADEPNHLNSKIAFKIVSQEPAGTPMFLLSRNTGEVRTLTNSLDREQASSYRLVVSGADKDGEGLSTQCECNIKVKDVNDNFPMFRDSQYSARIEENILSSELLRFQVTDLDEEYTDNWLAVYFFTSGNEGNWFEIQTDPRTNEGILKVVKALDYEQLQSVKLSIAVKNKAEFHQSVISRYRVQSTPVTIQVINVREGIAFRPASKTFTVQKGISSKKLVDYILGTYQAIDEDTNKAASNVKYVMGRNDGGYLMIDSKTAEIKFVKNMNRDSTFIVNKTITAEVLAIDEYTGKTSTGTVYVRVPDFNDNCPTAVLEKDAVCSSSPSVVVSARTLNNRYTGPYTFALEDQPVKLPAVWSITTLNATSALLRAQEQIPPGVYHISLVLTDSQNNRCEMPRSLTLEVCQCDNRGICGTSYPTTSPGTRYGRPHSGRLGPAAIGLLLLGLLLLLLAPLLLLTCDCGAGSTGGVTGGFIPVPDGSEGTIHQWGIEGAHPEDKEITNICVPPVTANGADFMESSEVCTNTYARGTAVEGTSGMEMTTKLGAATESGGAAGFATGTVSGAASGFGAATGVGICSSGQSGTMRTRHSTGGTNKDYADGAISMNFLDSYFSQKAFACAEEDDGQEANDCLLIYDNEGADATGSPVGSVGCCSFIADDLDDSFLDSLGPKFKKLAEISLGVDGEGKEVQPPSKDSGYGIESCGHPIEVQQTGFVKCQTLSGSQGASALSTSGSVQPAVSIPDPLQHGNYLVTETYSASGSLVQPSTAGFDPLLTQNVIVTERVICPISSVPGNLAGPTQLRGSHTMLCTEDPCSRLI
# Active calls of the source: *; i = inactive; ? = inconclusive; . = no result shown; + = active, no number.
SMILES,Myeloid diff MLP,T cell HTS,Vif inh,DSG3 Ab inh
Cn1c(SCc2cccc(Br)c2)nnc1-c1ccncc1,i,404.9,7.3,95.7
O=C(N/C(=C\c1ccco1)C(=O)N1CCCC(CO)C1)c1ccccc1 (configuration not stated),i,558.4,-1.1,.
COc1cccc(/C=N/NC(=S)Nc2cccnc2)c1,i,626.4,12.2,102.3
COC(=O)c1cc(S(=O)(=O)N2CCCCC2)ccc1N1CCOCC1,.,190.0,4.1,119.8
O=c1c2c([N+](=O)[O-])cc([N+](=O)[O-])cc2sn1Cc1ccccc1,i,3.5,-1.6,36.9*
CC(C)(C)C(=O)N1CCN(c2nc3ccc(Br)cc3s2)CC1,+,757.4,-0.8,93.6
Clc1cc2c(c(Cn3cnc4ccccc43)c1)OCOC2,i,225.5,-24.6,.
CCNC(=O)C1(C)CCN(C(=O)c2cccc(C(F)(F)F)c2)C1 (configuration not stated),i,.,2.9,.
COc1ccc(CNC(=O)C2(C)Cc3c(-c4ccc(N(C)C)cc4)ccnc3O2)cc1OC (configuration not stated),i,.,.,.
CC(C)CCC(CCNCc1ccccn1)c1ccc2c(c1)OCO2 (configuration not stated),+,196.1,-9.1,223.4
c1ccc2ncccc2c1,i,0.0,-6.3,76.7*
CC(C)Cn1c(N)c(C(=O)COC(=O)c2ccccc2C(=O)c2ccccc2)c(=O)n(C)c1=O,i,224.9,-21.3,97.1
CC1(C)CC(NS(=O)(=O)c2ccc3ccccc3c2)CC(C)(C)N1,?,181.5,-5.0,32.8*
CCOC(=O)c1nn(-c2ccccc2)c(=O)c2c(NC(C)=O)scc12,i,365.2,-7.5,61.9*
Cc1ccnc(NS(=O)(=O)c2ccc(NC(=O)c3cccc(Cl)c3)cc2)n1,i,.,.,96.8
Cc1ccc(S(=O)(=O)/N=C2\C(=O)c3ccccc3C([O-])=C2n2cc[n+](CCC(C)C)c2)cc1,.,797.6,-2.0,122.1
CCCC(NC(=O)C(C)N1CCN(S(=O)(=O)c2ccccc2)CC1)c1ccccc1 (configuration not stated),i,270.0,-5.0,98.9
COc1cccc(N/C=C(\C#N)c2ccc(OCCCF)cc2)c1,i,565.8,-6.6,72.6*
Cc1ccc(-c2nc(N)s[n+]2-c2ccccc2)cc1,i,189.6,2.1,80.6
CCOC(=O)c1c(-c2ccccc2)csc1NC(=O)/C(C#N)=C/c1ccc(O)c(OC)c1,+,971.3,5.6,.
Cc1ccc(S(=O)(=O)N2CCOCC2)cc1NC(=O)CSc1nnc(C2CC2)n1C1CC1,i,397.0,-6.8,.
CCOC(=O)CN1N=C(c2ccc(Cl)cc2)CCC1=O,i,241.9,-3.2,66.5*
CCc1nc2c(OCC(=O)c3ccc(Cl)cc3Cl)cccn2c1N(C)C(=O)c1cccs1,i,.,-3.8,.
CCCn1c(N)c(C(=O)COC(=O)CNC(=O)c2ccccc2OCC)c(=O)[nH]c1=O,i,395.6,-0.7,104.6
CC1CCC(NC(=O)CN2C(=O)c3ccccc3S2(=O)=O)CC1 (configuration not stated),i,282.5,58.7*,.
SMILES,Myeloid diff MLP,T cell HTS,Vif inh,DSG3 Ab inh
O=C(COC(=O)CN1C(=O)NC2(CCCC2)C1=O)Nc1ccccc1C(F)(F)F,i,398.3,1.7,101.1
CCN1C[C@@H]2[C@@H]3C(=O)N(C)C(=O)[C@@H]3[C@](Cc3ccccc3)(C1=O)N2C(=O)c1ccc(C(C)(C)C)cc1,i,.,-0.2,105.3
O=C(NC1CCCC1)C1CCCN1C(=O)Nc1ccc(Cl)cc1 (configuration not stated),i,0.0*,.,102.6
CCOCCCNc1nc2c(C)cccn2c(=O)c1/C=C1\SC(=S)N(C(C)CC)C1=O (configuration not stated),+,347.8,2.2,180.4
COc1ccccc1Oc1coc2cc(OCC(N)=O)ccc2c1=O,i,235.5,59.5*,94.4
COc1ccc(OC/C(O)=C(\C#N)c2nc3ccccc3[nH]2)cc1,i,i,3.8,15.8*
CC(=O)N1CCN(c2nc3ccc(Br)cc3s2)CC1,i,153.5,10.5,105.3
CCOc1ccc(/C=C2\CCC(C3CCCC3)C2=O)cc1OC (configuration not stated),i,184.2,-13.7,94.2
Cc1ccc(S(=O)(=O)Nc2ccc3c(c2)C(=O)N([C@H](C)CO)C[C@H](C)[C@@H](CN(C)C(=O)Nc2ccc(C(F)(F)F)cc2)O3)cc1,+,173.0,.,109.9
O=C(NCc1ccc(F)cc1)c1cc(C2CCCCN2C(=O)OCCF)on1 (configuration not stated),i,.,66.7*,.
CCOc1cc(NS(=O)(=O)c2ccc(OC)cc2)c(OCC)cc1NC(=O)c1ccco1,+,392.7,-19.0,104.5
CCn1c(SCC(=O)n2c(C)c(C)c3ccccc32)nnc1-c1ccco1,i,296.4,-0.5,78.9*
CC(C)(C)Nc1nc2nonc2nc1NC(C)(C)C,+,0.0*,-12.7,101.8
Cc1ccc(S(=O)(=O)CCOC(=O)CNC(=O)OCc2ccccc2)cc1,i,.,20.8,103.5
CSc1nnnn1-c1c(C)cccc1C,i,341.6,50.8*,105.8
CC(=O)Nc1ccc(-c2ccnc3c2CC(C)(C(=O)Nc2cccc(C(C)=O)c2)O3)cc1 (configuration not stated),i,.,-7.7,.
Cc1cccc(-c2c(NC(=O)c3ccco3)oc3c(C)cccc3c2=O)c1,+,959.8,-8.4,99.1
COc1ccc(C2C(C#N)=C(N)SC(N)=C2C#N)cc1OC,+,226.6,19.6,.
COC(=O)c1scc(C)c1N/N=C(\C)c1ccc(F)cc1,i,860.6,-4.1,-27.8*
COc1ccccc1CNC(=O)C1CCN(S(=O)(=O)c2ccc3c(c2)C(C)(C)C(=O)N3C)CC1,i,382.2,3.4,105.3
COc1ccc(C2CC(C(F)(F)F)n3nc(CO)c(Cl)c3N2)cc1OC (configuration not stated),i,563.7,-12.2,110.9
OC(c1cccc(Cl)c1)c1ncc(-c2ccc(Oc3ccccc3)cc2)[nH]1 (configuration not stated),i,.,6.9,.
CC1Cc2cc(/C(O)=C3/C(=O)C(=O)N(CCN4CCOCC4)C3c3ccc([N+](=O)[O-])cc3)ccc2O1 (configuration not stated),i,167.2,6.7,111.3
CC(=O)N=c1c(C#N)cc2c(=O)n3ccccc3nc2n1CCCOC(C)C,i,233.3,-10.3,101.9
O=C(CN1C(=O)c2ccccc2S1(=O)=O)N1CCCCC1,i,327.1,7.2,122.3
CCOc1ccc(NC(=O)c2ccncc2)cc1,i,188.6,-6.8,103.5
COc1ccc2c(n1)Sc1nc3ccccc3nc1N2,+,169.4,i,102.5
CCc1ccc(-c2cc(C(=O)Nc3ccc(S(=O)(=O)NC(C)=O)cc3)c3ccccc3n2)cc1,i,317.7,-14.8,62.8*
CC(C)(C)Cc1c(-c2ccc(C#N)cc2)nc2ccc(Cl)cn12,i,.,-2.5,106.8
Cc1noc(C)c1S(=O)(=O)N(C)C[C@H]1Oc2c(NC(=O)Nc3ccc(C(F)(F)F)cc3)cccc2C(=O)N([C@H](C)CO)C[C@@H]1C,i,728.7,2.0,108.9
